pIC50: −log10 of the molar value. Structures can show the parent of a compound that is named as a salt. Activity calls are given as the source filed them. The calls are words filed in the database; no cut-off is given here.
How the values were obtained:
[1] = tested on: Mycolicibacterium smegmatis; assay: Antimycobacterial activity against Mycobacterium smegmatis NBRC 3207 assessed as inhibition zone at 10 ug/disc after 2 days incubation by paper disc method; type: functional; conditions: for zone of inhibition at 10 µg/disc: NBRC 3207, 48 h, read-out: IZ
Outline: (§1)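 Disc diffusion: strain grown in Middlebrook 7H9 broth (0.05% polysorbate 80, 0.5% glycerol, 10% OADC) 2 days at 37 °C, adjusted to 1.0 × 10^6 CFU/mL, spread on same medium with 1.5% agar. Sample in CH3OH dried onto 6 mm filter disc, placed on plate, 2 days at 37 °C. Controls: streptomycin sulfate 5 μg/disc, CH3OH.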

[2] = molecular target: T1, Tyrosine-protein phosphatase non-receptor type 1 (Homo sapiens, UniProt P18031); assay: Inhibition of human recombinant PTP1B using pNPP as substrate assessed as rate of hydrolysis incubated for 10 mins prior to substrate addition measured after 30 mins by microplate reader analysis
T1 sequence (P18031 whole entry): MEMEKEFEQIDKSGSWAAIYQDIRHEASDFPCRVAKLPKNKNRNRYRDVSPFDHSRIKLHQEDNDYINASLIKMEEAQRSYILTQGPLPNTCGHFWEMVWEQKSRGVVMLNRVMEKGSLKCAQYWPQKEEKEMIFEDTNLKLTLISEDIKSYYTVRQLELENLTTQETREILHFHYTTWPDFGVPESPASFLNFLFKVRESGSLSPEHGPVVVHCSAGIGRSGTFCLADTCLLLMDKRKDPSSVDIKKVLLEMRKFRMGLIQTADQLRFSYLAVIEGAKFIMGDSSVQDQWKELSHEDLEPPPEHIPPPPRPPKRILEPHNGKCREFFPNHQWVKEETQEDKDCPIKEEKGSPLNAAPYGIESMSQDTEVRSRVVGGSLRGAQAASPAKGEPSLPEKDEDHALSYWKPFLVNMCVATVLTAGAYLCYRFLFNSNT

[3] = Cytotoxicity against human HuH7 cells after 72 hrs by WST1 assay; type: functional, cell-based; conditions: Huh-7, 72 h
Outline: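 1 × 10^4 cells/well seeded, cultured overnight, then exposed to compound 72 h; vehicle control 0.1% EtOH. WST-1 reagent (0.5 mM WST-1, 0.02 mM 1-methoxy-5-methylphenazinium methylsulfate) added, 60 min at 37 °C. Viability = treated/control absorbance × 100%.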

[4] = Cytotoxicity against human EJ1 cells after 72 hrs by WST1 assay; type: functional, cell-based; conditions: EJ1, 72 h
Outline: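 1 × 10^4 cells/well seeded, cultured overnight, then exposed to compound 72 h; vehicle control 0.1% EtOH. WST-1 reagent (0.5 mM WST-1, 0.02 mM 1-methoxy-5-methylphenazinium methylsulfate) added, 60 min at 37 °C. Absorbance 438 nm (reference 620 nm). Viability = treated/control absorbance × 100%.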

[5] = tested on: Mycolicibacterium smegmatis; assay: Antimycobacterial activity against Mycobacterium smegmatis NBRC 3207 assessed as inhibition zone at 20 ug/disc after 2 days incubation by paper disc method; type: functional; conditions: NBRC 3207, 48 h, read-out: IZ; outline: as §1

pIC50 [2]	SMILES	growth inhibition (GI) [1]	pIC50 [3]	pIC50 [4]	zone of inhibition at 20 µg/disc [5]	zone of inhibition at 10 µg/disc [1]
< 4.64	CC1=CC(=O)C[C@H]2[C@](C)(CC/C(C)=C/C[n+]3cn(C)c4ncnc(N)c43)[C@@H](C)CC[C@@]12C	inactive	< 4.30	< 4.30		
< 4.64	CC1=CC(=O)C[C@H](C)[C@@]1(C)CC/C(C)=C/CC/C(C)=C/C[n+]1cn(C)c2ncnc(N)c21		< 4.30	< 4.30		
< 4.64	CC1=CCC[C@H](C)[C@@]1(C)CCC(C)(O)CCC/C(C)=C/C[n+]1cn(C)c2ncnc(N)c21 (stereo partly specified)		< 4.30	< 4.30	10 mm	
< 4.64	CC1=CC(=O)C[C@@H]2[C@@](C)(CC/C(C)=C/C[n+]3cn(C)c4ncnc(N)c43)[C@H](C)CC[C@@]12C		< 4.30	< 4.30		
< 4.62	C=C1CCCC(C)(C)[C@H]1CC/C(C)=C/CC/C(C)=C/C[n+]1cn(C)c2ncnc(N)c21		< 4.30	< 4.30	14 mm	10 mm
4.82	C/C(=C\Cn1c[n+](C)c2ncnc(N)c21)CC[C@]1(C)[C@@H](C)CC[C@@]2(C)C(COC(=O)c3cc(Br)c[nH]3)=CCC[C@@H]12		4.59	4.74	12 mm	10 mm
< 4.62	CC1=CCC[C@H](C)[C@@]1(C)CC/C(C)=C/CC/C(C)=C/Cn1c[n+](C)c2ncnc(N)c21 [AGELINE A]		4.62	4.80	20 mm	14 mm
< 4.72	C/C(=C\Cn1c[n+](C)c2ncnc(N)c21)CC[C@]1(C)[C@@H](C)CC[C@@]2(C)C(COC(=O)c3ccc[nH]3)=CCC[C@@H]12 [AGELINE B]		< 4.30	< 4.30	12 mm	9 mm

More lines, now with the values behind:

SMILES	pIC50 [2]	growth inhibition (GI) [1]	pIC50 [3]	pIC50 [4]	zone of inhibition at 20 µg/disc [5]	zone of inhibition at 10 µg/disc [1]
CC1=CCC[C@H]2[C@](C)(CC/C(C)=C/Cn3c[n+](C)c4ncnc(N)c43)[C@@H](C)CC[C@@]12C [AGELASINE A]	< 4.62		< 4.30	4.38	14 mm	12 mm
CC1=CCC[C@@H]2[C@@](C)(CC/C(C)=C/Cn3c[n+](C)c4ncnc(N)c43)[C@H](C)CC[C@@]12C [AGELASINE B]	< 4.62		4.66	4.72	15 mm	12 mm
C=C1CC[C@@H]2C(C)(C)CCC[C@@]2(C)[C@@H]1CC/C(C)=C/Cn1c[n+](C)c2ncnc(N)c21 [AGELASINE D]	< 4.62		4.44	4.72	18 mm	14 mm
COc1cccc2c1C(=O)c1c(O)c3c(c(O)c1C2=O)C[C@@](O)(C(=O)CO)C[C@@H]3O[C@H]1C[C@H](N)[C@H](O)[C@H](C)O1 [DOXORUBICIN]				7.64		
CN[C@@H]1[C@H](O[C@H]2[C@H](O[C@H]3[C@H](O)[C@@H](O)[C@H](N=C(N)N)[C@@H](O)[C@@H]3N=C(N)N)O[C@@H](C)[C@]2(O)C=O)O[C@@H](CO)[C@H](O)[C@H]1O [STREPTOMYCIN SULFATE]						30 mm
